{"source": "ChEMBL document CHEMBL5543076", "about": "“Chromone-based small molecules for multistep shutdown of arachidonate pathway: Simultaneous inhibition of COX-2, 15-LOX and mPGES-1 enzymes” (Eur J Med Chem, 2024)", "key": {"[1]": {"target": "T1, Prostaglandin G/H synthase 1 (Ovis aries, UniProt P05979)", "T1 sequence (P05979 whole entry)": "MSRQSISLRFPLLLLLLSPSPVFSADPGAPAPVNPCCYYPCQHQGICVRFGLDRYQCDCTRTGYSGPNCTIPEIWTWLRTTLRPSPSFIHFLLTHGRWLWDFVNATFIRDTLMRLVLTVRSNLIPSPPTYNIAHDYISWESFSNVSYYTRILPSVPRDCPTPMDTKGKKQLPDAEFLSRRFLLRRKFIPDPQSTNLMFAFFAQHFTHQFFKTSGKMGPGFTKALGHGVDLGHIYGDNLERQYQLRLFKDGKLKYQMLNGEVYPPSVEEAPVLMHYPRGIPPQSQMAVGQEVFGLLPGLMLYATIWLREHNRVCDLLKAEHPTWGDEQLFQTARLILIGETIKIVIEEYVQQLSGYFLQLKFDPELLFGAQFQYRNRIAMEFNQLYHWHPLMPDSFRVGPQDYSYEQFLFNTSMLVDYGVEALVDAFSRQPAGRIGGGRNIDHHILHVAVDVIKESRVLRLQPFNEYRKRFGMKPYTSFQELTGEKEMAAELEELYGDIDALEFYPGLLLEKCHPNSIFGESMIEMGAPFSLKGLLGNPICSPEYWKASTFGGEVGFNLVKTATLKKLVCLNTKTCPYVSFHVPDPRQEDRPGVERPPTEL", "test": "Inhibition of ovine COX-1 by colorimetric assay", "summary_of_the_method": "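Ovine COX-1 enzyme kit, run following the manufacturer's instructions; IC50 reported as mean of three replicates.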"}, "[2]": {"test": "Inhibition of soybean 15-LOX", "design": "species or system Glycine max", "summary_of_the_method": "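Soybean 15-LOX activity measured with a lipoxygenase inhibitor screening kit per the manufacturer's instructions; IC50 determined.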"}, "Prostaglandin E synthase": {"target": "T2, Prostaglandin E synthase (Homo sapiens, UniProt O14684)", "T2 sequence (O14684 whole entry)": "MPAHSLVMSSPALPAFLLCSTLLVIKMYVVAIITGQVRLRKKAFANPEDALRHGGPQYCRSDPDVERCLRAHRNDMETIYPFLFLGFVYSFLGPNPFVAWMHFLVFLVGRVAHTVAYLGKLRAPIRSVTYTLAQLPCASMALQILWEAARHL", "test": "Inhibition of human mPGE2S1 using PGH2 as substrate measured after 5 mins by ELISA method", "summary_of_the_method": "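Cell-free assay using microsomes from interleukin-1β-stimulated human A549 lung carcinoma cells as enzyme source. Reaction contained 20 μM PGH2 and 2.5 mM glutathione with serial inhibitor dilutions, 5 min at room temperature. Stopped with SnCl2, which converts leftover PGH2 to PGF2α. PGE2 measured by ELISA; IC50 ± SD from log dose–response curve.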"}, "Rattus norvegicus": {"system": "Rattus norvegicus", "test": "Antiinflammatory activity in formalin-induced paw edema in Wistar rat model assessed as reduction in paw edema volume at 5 mg/kg, po administered once daily via gavage by 7 days by vernier caliper method", "assay_type": "functional, organism-based", "conditions": "time 7.0 day"}, "RAW264.7 [3]": {"system": "RAW264.7", "test": "Antiinflammatory activity against LPS-induced mouse RAW264.7 cells assessed as downregulation of TNF-alpha level at 50 ug/ml incubated for 24 hrs by RT-PCR analysis relative to control", "assay_type": "functional", "conditions": "dose 50 µg/ml"}, "RAW264.7 [4]": {"system": "RAW264.7", "test": "Antiinflammatory activity against LPS-induced mouse RAW264.7 cells assessed as downregulation of iNOS level at 50 ug/ml incubated for 24 hrs by RT-PCR analysis relative to control", "assay_type": "functional", "conditions": "dose 50 µg/ml"}, "RAW264.7 [5]": {"system": "RAW264.7", "test": "Antiinflammatory activity against LPS-induced mouse RAW264.7 cells assessed as downregulation of IL-1 beta level at 50 ug/ml incubated for 24 hrs by RT-PCR analysis relative to control", "assay_type": "functional", "conditions": "dose 50 µg/ml"}, "RAW264.7 [6]": {"system": "RAW264.7", "test": "Antiinflammatory activity against LPS-induced mouse RAW264.7 cells assessed as downregulation of COX-2 level at 50 ug/ml incubated for 24 hrs by RT-PCR analysis relative to control", "assay_type": "functional", "conditions": "dose 50 µg/ml"}, "RAW264.7 [7]": {"system": "RAW264.7", "test": "Antiinflammatory activity against LPS-induced mouse RAW264.7 cells assessed as upregulation of IL-10 level at 50 ug/ml incubated for 24 hrs by RT-PCR analysis relative to control", "assay_type": "functional", "conditions": "dose 50 µg/ml"}, "RAW264.7 [8]": {"system": "RAW264.7", "test": "Cytotoxicity against mouse RAW264.7 cells measured after 72 hrs by MTT assay", "assay_type": "functional, cell-based", "summary_of_the_method": "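RAW264.7 cells were seeded at 4 × 10³ per well with compound (100 to 0.4 μg/ml, in DMSO) for 72 h at 37 °C, 5% CO2. MTT (5 mg/ml solution) was added for 4 h, formazan dissolved in DMSO, and absorbance read at 490 nm.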"}, "[9]": {"test": "Toxicity in Wistar rat assessed as effect on gastric ulcer measured after 8 days", "conditions": "in vivo, 192 h, time 8 day", "summary_of_the_method": "(§1)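 Female Wistar rats dosed for eight days; stomachs then removed for gross inspection of ulceration and histology on H&E-stained sections.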"}, "[10]": {"test": "Toxicity in Wistar rat assessed as increase in submucosal inflammatory cells measured after 8 days by H and E staining based analysis", "conditions": "192 h, time 8 day", "summary_of_the_method": "as §1"}, "[11]": {"test": "Toxicity in Wistar rat assessed as dilation of submucosal blood vessels measured after 8 days by H and E staining based analysis", "conditions": "192 h, time 8 day", "summary_of_the_method": "as §1"}, "[12]": {"test": "Toxicity in Wistar rat assessed as effect on epithelium measured after 8 days by H and E staining based analysis", "conditions": "in vivo, 192 h, time 8 day", "summary_of_the_method": "as §1"}, "[13]": {"test": "Toxicity in Wistar rat assessed as congested vessels measured after 8 days by H and E staining based analysis", "conditions": "in vivo, 192 h, time 8 day", "summary_of_the_method": "as §1"}, "[14]": {"test": "Toxicity in Wistar rat assessed as abundant submucosal infiltration measured after 8 days by H and E staining based analysis", "conditions": "in vivo, 192 h, time 8 day", "summary_of_the_method": "as §1"}, "[15]": {"test": "Toxicity in Wistar rat assessed as effect on ulceration measured after 8 days by H and E staining based analysis", "conditions": "in vivo, 192 h, time 8 day", "summary_of_the_method": "as §1"}}, "note": "Calls of active or inactive are those of the source. No cut-off for these calls is given here."}
{"smiles": "COc1ccc2occ(/C=N/NC(=O)OCc3ccccc3)c(=O)c2c1", "values": [{"measurement": "IC50", "setting": "[1]", "value": 9.82, "unit": "µM"}, {"measurement": "IC50", "setting": "[2]", "value": 3.05, "unit": "µM"}, {"measurement": "IC50", "setting": "Prostaglandin E synthase", "value": 4.9, "unit": "µM"}, {"measurement": "Activity", "setting": "Rattus norvegicus", "value": "Active"}, {"measurement": "Activity", "setting": "RAW264.7 [3]", "value": 32, "unit": "%"}, {"measurement": "Activity", "setting": "RAW264.7 [4]", "value": 32, "unit": "%"}, {"measurement": "Activity", "setting": "RAW264.7 [5]", "value": 54, "unit": "%"}, {"measurement": "Activity", "setting": "RAW264.7 [6]", "value": 33, "unit": "%"}, {"measurement": "Activity", "setting": "RAW264.7 [7]", "value": 43, "unit": "%"}, {"measurement": "Activity", "setting": "RAW264.7 [8]", "value": "inactive"}, {"measurement": "Activity", "setting": "[9]", "value": "Non-Toxic"}, {"measurement": "Activity", "setting": "[10]", "value": "Toxic"}, {"measurement": "Activity", "setting": "[11]", "value": "Toxic"}, {"measurement": "Activity", "setting": "[12]", "value": "Non-Toxic"}]}
{"smiles": "COC(=O)N/N=C/c1coc2cc(OC)ccc2c1=O", "values": [{"measurement": "IC50", "setting": "[1]", "value": 6.01, "unit": "µM"}, {"measurement": "IC50", "setting": "[2]", "value": 4.59, "unit": "µM"}]}
{"smiles": "COC(=O)N/N=C/c1coc2ccccc2c1=O", "values": [{"measurement": "IC50", "setting": "[1]", "value": 7.43, "unit": "µM"}, {"measurement": "IC50", "setting": "[2]", "value": 2.77, "unit": "µM"}, {"measurement": "IC50", "setting": "Prostaglandin E synthase", "value": 3.7, "unit": "µM"}]}
{"smiles": "CN/N=C/c1coc2ccc(OC)cc2c1=O", "values": [{"measurement": "IC50", "setting": "[1]", "value": 8.67, "unit": "µM"}, {"measurement": "IC50", "setting": "[2]", "value": 3.25, "unit": "µM"}]}
{"smiles": "CN/N=C/c1coc2ccccc2c1=O", "values": [{"measurement": "IC50", "setting": "[1]", "value": 4.04, "unit": "µM"}, {"measurement": "IC50", "setting": "[2]", "value": 4.44, "unit": "µM"}]}
{"smiles": "O=C([O-])Cc1ccccc1Nc1c(Cl)cccc1Cl.[Na+]", "note": "[DICLOFENAC SODIUM]", "values": [{"measurement": "Activity", "setting": "[12]", "value": "Non-Toxic"}, {"measurement": "Activity", "setting": "[13]", "value": "Toxic"}, {"measurement": "Activity", "setting": "[14]", "value": "Toxic"}]}
{"smiles": "COc1ccc2c(=O)c(/C=N/NC(=O)OCc3ccccc3)coc2c1", "values": [{"measurement": "IC50", "setting": "[1]", "value": 11.1, "unit": "µM"}, {"measurement": "IC50", "setting": "[2]", "value": 2.39, "unit": "µM"}, {"measurement": "IC50", "setting": "Prostaglandin E synthase", "value": 2.8, "unit": "µM"}, {"measurement": "Activity", "setting": "Rattus norvegicus", "value": "Active"}, {"measurement": "Activity", "setting": "RAW264.7 [3]", "value": 32, "unit": "%"}, {"measurement": "Activity", "setting": "RAW264.7 [4]", "value": 32, "unit": "%"}, {"measurement": "Activity", "setting": "RAW264.7 [5]", "value": 54, "unit": "%"}, {"measurement": "Activity", "setting": "RAW264.7 [6]", "value": 33, "unit": "%"}, {"measurement": "Activity", "setting": "RAW264.7 [7]", "value": 43, "unit": "%"}, {"measurement": "Activity", "setting": "RAW264.7 [8]", "value": "inactive"}, {"measurement": "Activity", "setting": "[9]", "value": "Non-Toxic"}, {"measurement": "Activity", "setting": "[10]", "value": "Toxic"}, {"measurement": "Activity", "setting": "[11]", "value": "Toxic"}, {"measurement": "Activity", "setting": "[12]", "value": "Non-Toxic"}]}
{"smiles": "Cc1ccc(-c2cc(C(F)(F)F)nn2-c2ccc(S(N)(=O)=O)cc2)cc1", "note": "[CELECOXIB]", "values": [{"measurement": "IC50", "setting": "Prostaglandin E synthase", "value": 20.1, "unit": "µM"}, {"measurement": "Activity", "setting": "[15]", "value": "Non-Toxic"}]}
{"smiles": "O=c1c(O)c(-c2ccc(O)c(O)c2)oc2cc(O)cc(O)c12", "note": "[QUERCETIN]", "values": [{"measurement": "IC50", "setting": "[2]", "value": 3.34, "unit": "µM"}]}
{"smiles": "O=C(N/N=C/c1coc2ccccc2c1=O)OCc1ccccc1", "values": [{"measurement": "IC50", "setting": "[1]", "value": 12.2, "unit": "µM"}, {"measurement": "IC50", "setting": "[2]", "value": 1.72, "unit": "µM"}, {"measurement": "IC50", "setting": "Prostaglandin E synthase", "value": 4.1, "unit": "µM"}, {"measurement": "Activity", "setting": "Rattus norvegicus", "value": "Active"}, {"measurement": "Activity", "setting": "RAW264.7 [3]", "value": 32, "unit": "%"}, {"measurement": "Activity", "setting": "RAW264.7 [4]", "value": 32, "unit": "%"}, {"measurement": "Activity", "setting": "RAW264.7 [5]", "value": 54, "unit": "%"}, {"measurement": "Activity", "setting": "RAW264.7 [6]", "value": 33, "unit": "%"}, {"measurement": "Activity", "setting": "RAW264.7 [7]", "value": 43, "unit": "%"}, {"measurement": "Activity", "setting": "RAW264.7 [8]", "value": "inactive"}, {"measurement": "Activity", "setting": "[9]", "value": "Non-Toxic"}, {"measurement": "Activity", "setting": "[12]", "value": "Non-Toxic"}, {"measurement": "Activity", "setting": "[13]", "value": "Toxic"}, {"measurement": "Activity", "setting": "[14]", "value": "Toxic"}]}
{"smiles": "CN/N=C/c1coc2cc(OC)ccc2c1=O", "values": [{"measurement": "IC50", "setting": "[1]", "value": 3.62, "unit": "µM"}, {"measurement": "IC50", "setting": "[2]", "value": 4.31, "unit": "µM"}]}
{"smiles": "COC(=O)N/N=C/c1coc2ccc(OC)cc2c1=O", "values": [{"measurement": "IC50", "setting": "[1]", "value": 6.92, "unit": "µM"}, {"measurement": "IC50", "setting": "[2]", "value": 4.08, "unit": "µM"}]}
